According to ChEMBL document CHEMBL5303300, “EUbOPEN Chemogenomics Library - Multiplex” (2023):
“And” between values parts separate entries of the source, which are not always exact repeats. Equal values may be shown once.

Tested on: HEK-293T
Experiment: Multiplex assay against HEK293T
Format: toxicity, cell-based
Conditions: human, number of replicates 2
Method in brief: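 Four dyes were applied at seeding to live cells: Hoechst33342, BioTracker Green Microtubule Cytoskeleton Dye, MitoTracker Red and Annexin V Alexa Fluor 680. Imaging after compound addition used a CQ1 microscope at 37°C and 5% CO2. CellPathfinder machine-learning gating then sorted cells into Hoechst high-intensity objects or normal cells, normal cells into healthy, pyknosed or fragmented nuclei, and pyknosed cells into mitotic or apoptotic, with tubulin, mitochondrial-mass and membrane-permeability phenotypes given as per cents of healthy-nucleus cells.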

[1] = 12 h, 1 µM, compound concentration 1 uM
[2] = 12 h, 10 µM, compound concentration 10 uM
[3] = 24 h, 1 µM, compound concentration 1 uM
[4] = 24 h, 10 µM, compound concentration 10 uM
[5] = 48 h, 1 µM, compound concentration 1 uM
[6] = 48 h, 10 µM, compound concentration 10 uM

## COc1cc(C(=O)NC2CCN(C)CC2)ccc1Nc1ncc(C(F)(F)F)c(NCc2ccc(C)cc2N(C)S(C)(=O)=O)n1.O=CO.O=CO
[1]
  Population Apoptotic (%): 57% and 71%
  Population Fragmented Nuclei (%): 5% and 6%
  Population Healthy Nuclei (%): 81% and 84%
  Population Hoechst High Intensity Objects (%): 13% and 16%
  Population Membrane Permeable-Phenotype (%): 4% and 0%
  Population Mitochondria Different-Phenotype (%): 50% and 59%
  Population Mitotic Cells (%): 42% and 28%
  Population Normal (%): 86% and 83%
  Population Pyknosed Nuclei (%): 13% and 9%
  Population Tubulin-Different-Phenotype (%): 89% and 95%
  Total Cell Count: 378 and 461
[2]
  Population Apoptotic (%): 86% and 89%
  Population Fragmented Nuclei (%): 7% and 6%
  Population Healthy Nuclei (%): 45% and 62%
  Population Hoechst High Intensity Objects (%): 23%
  Population Membrane Permeable-Phenotype (%): 6% and 0%
  Population Mitochondria Different-Phenotype (%): 74% and 85%
  Population Mitotic Cells (%): 13% and 10%
  Population Normal (%): 76%
  Population Pyknosed Nuclei (%): 47% and 31%
  Population Tubulin-Different-Phenotype (%): 87% and 92%
  Total Cell Count: 288 and 266
[3]
  Population Apoptotic (%): 73% and 60%
  Population Fragmented Nuclei (%): 9% and 10%
  Population Healthy Nuclei (%): 83% and 80%
  Population Hoechst High Intensity Objects (%): 12%
  Population Membrane Permeable-Phenotype (%): 5% and 1%
  Population Mitochondria Different-Phenotype (%): 17%
  Population Mitotic Cells (%): 26% and 40%
  Population Normal (%): 87%
  Population Pyknosed Nuclei (%): 7% and 8%
  Population Tubulin-Different-Phenotype (%): 70% and 79%
  Total Cell Count: 658 and 751
[4]
  Population Apoptotic (%): 84% and 81%
  Population Fragmented Nuclei (%): 8% and 3%
  Population Healthy Nuclei (%): 35% and 51%
  Population Hoechst High Intensity Objects (%): 22% and 23%
  Population Membrane Permeable-Phenotype (%): 7% and 5%
  Population Mitochondria Different-Phenotype (%): 71% and 68%
  Population Mitotic Cells (%): 15% and 18%
  Population Normal (%): 77% and 76%
  Population Pyknosed Nuclei (%): 55% and 44%
  Population Tubulin-Different-Phenotype (%): 86% and 95%
  Total Cell Count: 363 and 344
[5]
  Population Apoptotic (%): 41% and 21%
  Population Fragmented Nuclei (%): 15% and 16%
  Population Healthy Nuclei (%): 81% and 79%
  Population Hoechst High Intensity Objects (%): 16% and 14%
  Population Membrane Permeable-Phenotype (%): 1% and 3%
  Population Mitochondria Different-Phenotype (%): 3% and 1%
  Population Mitotic Cells (%): 58% and 78%
  Population Normal (%): 83% and 85%
  Population Pyknosed Nuclei (%): 3%
  Population Tubulin-Different-Phenotype (%): 51% and 37%
  Total Cell Count: 1721 and 1697
[6]
  Population Apoptotic (%): 82% and 77%
  Population Fragmented Nuclei (%): 8% and 4%
  Population Healthy Nuclei (%): 22% and 25%
  Population Hoechst High Intensity Objects (%): 25% and 22%
  Population Membrane Permeable-Phenotype (%): 4% and 2%
  Population Mitochondria Different-Phenotype (%): 55% and 76%
  Population Mitotic Cells (%): 17% and 22%
  Population Normal (%): 74% and 77%
  Population Pyknosed Nuclei (%): 68% and 69%
  Population Tubulin-Different-Phenotype (%): 93% and 95%
  Total Cell Count: 374 and 336

## O=C(NCc1ccc(F)cc1)N1CCN2C(=O)OC(c3ccccc3)(c3ccccc3)C2C1 (stereo unspecified)
[1]
  Population Apoptotic (%): 56% and 58%
  Population Fragmented Nuclei (%): 5% and 3%
  Population Healthy Nuclei (%): 82% and 77%
  Population Hoechst High Intensity Objects (%): 8% and 6%
  Population Membrane Permeable-Phenotype (%): 6% and 1%
  Population Mitochondria Different-Phenotype (%): 18% and 19%
  Population Mitotic Cells (%): 43% and 41%
  Population Normal (%): 91% and 93%
  Population Pyknosed Nuclei (%): 11% and 19%
  Population Tubulin-Different-Phenotype (%): 76% and 63%
  Total Cell Count: 761 and 454
[2]
  Population Apoptotic (%): 72% and 41%
  Population Fragmented Nuclei (%): 2%
  Population Healthy Nuclei (%): 75% and 85%
  Population Hoechst High Intensity Objects (%): 7% and 4%
  Population Membrane Permeable-Phenotype (%): 5% and 3%
  Population Mitochondria Different-Phenotype (%): 34% and 53%
  Population Mitotic Cells (%): 27% and 58%
  Population Normal (%): 92% and 95%
  Population Pyknosed Nuclei (%): 21% and 12%
  Population Tubulin-Different-Phenotype (%): 93% and 97%
  Total Cell Count: 433 and 482
[3]
  Population Apoptotic (%): 36% and 63%
  Population Fragmented Nuclei (%): 8% and 5%
  Population Healthy Nuclei (%): 83%
  Population Hoechst High Intensity Objects (%): 7% and 9%
  Population Membrane Permeable-Phenotype (%): 5% and 2%
  Population Mitochondria Different-Phenotype (%): 4% and 8%
  Population Mitotic Cells (%): 63% and 36%
  Population Normal (%): 92% and 90%
  Population Pyknosed Nuclei (%): 7% and 11%
  Population Tubulin-Different-Phenotype (%): 51% and 38%
  Total Cell Count: 1157 and 707
[4]
  Population Apoptotic (%): 70% and 54%
  Population Fragmented Nuclei (%): 2% and 4%
  Population Healthy Nuclei (%): 83% and 85%
  Population Hoechst High Intensity Objects (%): 9% and 5%
  Population Membrane Permeable-Phenotype (%): 6% and 3%
  Population Mitochondria Different-Phenotype (%): 31% and 55%
  Population Mitotic Cells (%): 29% and 45%
  Population Normal (%): 90% and 94%
  Population Pyknosed Nuclei (%): 14% and 10%
  Population Tubulin-Different-Phenotype (%): 90% and 94%
  Total Cell Count: 529 and 537
[5]
  Population Fragmented Nuclei (%): 16% and 10%
  Population Healthy Nuclei (%): 80% and 86%
  Population Hoechst High Intensity Objects (%): 9%
  Population Membrane Permeable-Phenotype (%): 8% and 3%
  Population Mitochondria Different-Phenotype (%): 0% and 1%
  Population Mitotic Cells (%): 91% and 68%
  Population Normal (%): 90%
  Population Pyknosed Nuclei (%): 2% and 3%
  Population Tubulin-Different-Phenotype (%): 30% and 21%
  Total Cell Count: 2926 and 1423
[6]
  Population Apoptotic (%): 45% and 43%
  Population Fragmented Nuclei (%): 5% and 8%
  Population Healthy Nuclei (%): 87% and 85%
  Population Hoechst High Intensity Objects (%): 6%
  Population Membrane Permeable-Phenotype (%): 6% and 10%
  Population Mitochondria Different-Phenotype (%): 39% and 15%
  Population Mitotic Cells (%): 55% and 56%
  Population Normal (%): 93%
  Population Pyknosed Nuclei (%): 6% and 5%
  Population Tubulin-Different-Phenotype (%): 93% and 82%
  Total Cell Count: 655 and 824

## CN[C@@H]1C[C@H]2O[C@@](C)([C@@H]1OC)n1c3ccccc3c3c4c(c5c6ccccc6n2c5c31)C(=O)NC4 [STAUROSPORINE]
[2]
  Population Apoptotic (%): 56% and 55% and 68% and 63%
  Population Fragmented Nuclei (%): 20% and 14% and 21%
  Population Healthy Nuclei (%): 37% and 34% and 23% and 29%
  Population Hoechst High Intensity Objects (%): 7% and 8% and 5%
  Population Membrane Permeable-Phenotype (%): 11% and 12% and 7%
  Population Mitochondria Different-Phenotype (%): 46% and 52% and 60% and 51%
  Population Mitotic Cells (%): 43% and 44% and 31% and 36%
  Population Normal (%): 92% and 91% and 94%
  Population Pyknosed Nuclei (%): 41% and 51% and 55% and 50%
  Population Tubulin-Different-Phenotype (%): 72% and 77% and 76%
[4]
  Population Apoptotic (%): 85% and 83% and 86%
  Population Fragmented Nuclei (%): 16% and 13%
  Population Healthy Nuclei (%): 17% and 22% and 23% and 18%
  Population Hoechst High Intensity Objects (%): 12% and 8% and 10% and 7%
  Population Membrane Permeable-Phenotype (%): 10% and 7% and 6%
  Population Mitochondria Different-Phenotype (%): 45% and 63% and 62%
  Population Mitotic Cells (%): 14% and 16% and 13%
  Population Normal (%): 87% and 91% and 89% and 92%
  Population Pyknosed Nuclei (%): 66% and 64% and 63% and 65%
  Population Tubulin-Different-Phenotype (%): 58% and 59% and 76% and 79%
[6]
  Population Apoptotic (%): 90% and 89% and 87% and 81%
  Population Fragmented Nuclei (%): 13% and 11% and 10%
  Population Healthy Nuclei (%): 23% and 17% and 22% and 20%
  Population Hoechst High Intensity Objects (%): 14% and 9% and 11%
  Population Membrane Permeable-Phenotype (%): 11% and 6% and 5%
  Population Mitochondria Different-Phenotype (%): 47% and 62% and 64% and 65%
  Population Mitotic Cells (%): 9% and 10% and 12% and 18%
  Population Normal (%): 85% and 90% and 88%
  Population Pyknosed Nuclei (%): 63% and 71% and 66%
  Population Tubulin-Different-Phenotype (%): 59% and 72% and 68% and 75%
